In brackets after ≈: the same amount, converted by molar mass.
How the values were obtained:
Aspergillus fumigatus [1] = assay: Minimum inhibitory concentration required to inhibit 80% inoculum of Aspergillus fumigatus 119.00; assay type: functional
Aspergillus fumigatus [2] = assay: Minimum fungicidal concentration against Aspergillus fumigatus 168.95; assay type: functional
How it was run: (§1)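 Mould MFC: 100 µL aliquots from macrodilution tubes (RPMI 1640/MOPS pH 7.0, 0.5 × 10³ to 2.5 × 10³ CFU/mL conidial inoculum, 30 °C, 48-72 h, drug 100 to 0.09 µg/mL) showing complete growth inhibition plated on Sabouraud agar; MFC taken as lowest drug concentration giving three or fewer colonies.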

Aspergillus fumigatus [3] = assay: Minimum inhibitory concentration required to inhibit 80% inoculum of Aspergillus fumigatus 165.86; assay type: functional
Rhizopus arrhizus [4] = assay: Minimum fungicidal concentration against Rhizopus arrhizus 117.89; assay type: functional; how it was run: as §1
Aspergillus flavus [5] = assay: Minimum inhibitory concentration required to inhibit 80% inoculum of Aspergillus flavus 194.99; assay type: functional
Candida albicans [6] = assay: Minimum inhibitory concentration required to inhibit 100% inoculum of Candida albicans 117.00; assay type: functional
Rhizopus arrhizus [7] = assay: Minimum inhibitory concentration required to inhibit 100% inoculum of Rhizopus arrhizus 117.89; assay type: functional
Rhizopus arrhizus [8] = assay: Minimum inhibitory concentration required to inhibit 80% inoculum of Rhizopus arrhizus 117.89; assay type: functional
How it was run: (§2)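 Mould broth macrodilution, drug dilutions 100 to 0.09 µg/mL, in RPMI 1640 buffered at pH 7.0 with 0.165 M MOPS. Isolates are grown on Sabouraud dextrose agar at 30 °C for 4-14 days. Conidia are harvested in 0.85% NaCl/0.05% Tween 80, counted by hemocytometer, and diluted to 0.5 × 10³ to 2.5 × 10³ CFU/mL. Cultures incubated at 30 °C for 48-72 h until the control grows. MIC80 read visually against the growth control.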

Candida albicans [9] = assay: Minimum inhibitory concentration required to inhibit 80% inoculum of Candida albicans A39; assay type: functional
How it was run: (§3)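 Broth macrodilution following NCCLS M27-T, drug dilutions 100 to 0.09 µg/mL, in RPMI 1640 with glutamine, no bicarbonate, buffered to pH 7.0 with 0.165 M MOPS. Inoculum grown at 35 °C, adjusted to 0.5 × 10³ to 2.5 × 10³ CFU/mL, incubated at 35 °C and read at 48 h. MIC80 is the lowest concentration giving […] visual turbidity relative to the growth-control tube.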

Candida albicans [10] = assay: Minimum inhibitory concentration required to inhibit 80% inoculum of Candida albicans 116.98; assay type: functional; how it was run: as §3
Candida albicans [11] = assay: Minimum inhibitory concentration required to inhibit 100% inoculum of Candida albicans A39; assay type: functional
Candida albicans [12] = assay: Minimum fungicidal concentration against Candida albicans 149.97; assay type: functional
How it was run: (§4)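 Yeast MFC: after broth macrodilution (RPMI 1640/MOPS pH 7.0, 0.5 × 10³ to 2.5 × 10³ CFU/mL, 35 °C, 48 h or 72 h for C. neoformans, drug 100 to 0.09 µg/mL), 100 µL from tubes with complete inhibition plated on Sabouraud agar; lowest concentration yielding three or fewer colonies recorded.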

Aspergillus flavus [13] = assay: Minimum inhibitory concentration required to inhibit 80% inoculum of Aspergillus flavus 141.88; assay type: functional
Candida albicans [14] = assay: In vitro minimum fungicidal concentration against Candida albicans.; assay type: functional; how it was run: as §4
Aspergillus fumigatus [15] = assay: Minimum inhibitory concentration required to inhibit 100% inoculum of Aspergillus fumigatus 168.95; assay type: functional
Fusarium solani [16] = assay: Minimum inhibitory concentration required to inhibit 80% inoculum of Fusarium solani 152.89; assay type: functional; how it was run: as §2
Candida albicans [17] = assay: Minimum inhibitory concentration required to inhibit 80% inoculum of Candida albicans 156.97; assay type: functional; how it was run: as §3
Candida albicans [18] = assay: In vitro minimum inhibitory concentration against Candida albicans.; assay type: functional
Candida albicans [19] = assay: Minimum inhibitory concentration required to inhibit 100% inoculum of Candida albicans 156.97; assay type: functional
Aspergillus fumigatus [20] = assay: Minimum fungicidal concentration against Aspergillus fumigatus 119.00; assay type: functional; how it was run: as §1
Candida albicans [21] = assay: Minimum inhibitory concentration required to inhibit 100% inoculum of Candida albicans 149.97; assay type: functional
Aspergillus fumigatus [22] = assay: Minimum inhibitory concentration required to inhibit 100% inoculum of Aspergillus fumigatus 153.90; assay type: functional
Aspergillus fumigatus [23] = assay: Minimum inhibitory concentration required to inhibit 80% inoculum of Aspergillus fumigatus 168.95; assay type: functional
Aspergillus flavus [24] = assay: Minimum fungicidal concentration against Aspergillus flavus 141.88; assay type: functional; how it was run: as §1
Aspergillus fumigatus [25] = assay: Minimum inhibitory concentration required to inhibit 100% inoculum of Aspergillus fumigatus 165.86; assay type: functional
Candida albicans [26] = assay: Minimum fungicidal concentration against Candida albicans A39; assay type: functional; how it was run: as §4
[27] = test system: Mycobacterium tuberculosis; assay: In vitro minimum inhibitory concentration required to inhibit Mycobacterium tuberculosis; assay type: functional
How it was run: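 M. tuberculosis H37Rv grown in BACTEC 12B medium; fluorometric broth microdilution (Microplate Alamar Blue Assay). […] MIC = lowest concentration reducing relative fluorescence units by ≥90% relative to control culture. Testing done by TAACF.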

Aspergillus fumigatus [28] = assay: In vitro minimum fungicidal concentration required to inhibit Aspergillus fumigatus(MFC); assay type: functional; how it was run: as §1
Aspergillus fumigatus [29] = assay: Minimum fungicidal concentration against Aspergillus fumigatus 165.86; assay type: functional; how it was run: as §1
Cryptococcus neoformans [30] = assay: Minimum fungicidal concentration against Cryptococcus neoformans H99; assay type: functional; how it was run: as §4
Candida albicans [31] = assay: Minimum fungicidal concentration against Candida albicans 126.97; assay type: functional; how it was run: as §4
Aspergillus flavus [32] = assay: Minimum fungicidal concentration against Aspergillus flavus 107.96; assay type: functional; how it was run: as §1
Candida albicans [33] = assay: Minimum fungicidal concentration against Candida albicans 159.95; assay type: functional; how it was run: as §4
Candida albicans [34] = assay: Minimum inhibitory concentration required to inhibit 100% inoculum of Candida albicans 126.97; assay type: functional
Aspergillus fumigatus [35] = assay: Antimicrobial activity against Aspergillus fumigatus (MIC); assay type: functional
Cryptococcus neoformans [36] = assay: Minimum inhibitory concentration required to inhibit 80% inoculum of Cryptococcus neoformans H99; assay type: functional
How it was run: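 Broth macrodilution following NCCLS M27-T, drug dilutions 100 to 0.09 µg/mL, in RPMI 1640 with glutamine, no bicarbonate, MOPS 0.165 M, pH 7.0. Inoculum grown at 35 °C, 0.5 × 10³ to 2.5 × 10³ CFU/mL, incubated at 35 °C and interpreted at […]. MIC80 is the lowest concentration with turbidity […] of the growth control.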

Candida albicans [37] = assay: Minimum inhibitory concentration required to inhibit 80% inoculum of Candida albicans 117.00; assay type: functional; how it was run: as §3
Aspergillus flavus [38] = assay: Minimum inhibitory concentration required to inhibit 80% inoculum of Aspergillus flavus 107.96; assay type: functional
Fusarium solani [39] = assay: Minimum fungicidal concentration against Fusarium solani 152.89; assay type: functional; how it was run: as §1
Aspergillus fumigatus [40] = assay: Minimum inhibitory concentration required to inhibit 80% inoculum of Aspergillus fumigatus 182.99; assay type: functional
Aspergillus flavus [41] = assay: Minimum inhibitory concentration required to inhibit 100% inoculum of Aspergillus flavus 194.99; assay type: functional
Aspergillus flavus [42] = assay: Minimum fungicidal concentration against Aspergillus flavus 194.99; assay type: functional; how it was run: as §1
Candida albicans [43] = assay: Minimum inhibitory concentration required to inhibit 100% inoculum of Candida albicans 116.98; assay type: functional
Nucleic Acid [44] = test system: Nucleic Acid
Aspergillus fumigatus [45] = assay: Minimum inhibitory concentration required to inhibit 80% inoculum of Aspergillus fumigatus 153.90; assay type: functional
Candida albicans [46] = assay: Minimum inhibitory concentration required to inhibit 80% inoculum of Candida albicans 159.95; assay type: functional; how it was run: as §3
Candida albicans [47] = assay: Minimum inhibitory concentration required to inhibit 80% inoculum of Candida albicans 149.97; assay type: functional; how it was run: as §3
Cryptococcus neoformans [48] = assay: Minimum inhibitory concentration required to inhibit 100% inoculum of Cryptococcus neoformans H99; assay type: functional
Candida albicans [49] = assay: Minimum inhibitory concentration required to inhibit 80% inoculum of Candida albicans 126.97; assay type: functional; how it was run: as §3
Aspergillus fumigatus [50] = assay: Minimum fungicidal concentration against Aspergillus fumigatus 153.90; assay type: functional; how it was run: as §1
Candida albicans [51] = assay: Minimum fungicidal concentration against Candida albicans 156.97; assay type: functional; how it was run: as §4
Fusarium solani [52] = assay: Minimum inhibitory concentration required to inhibit 100% inoculum of Fusarium solani 152.89; assay type: functional
Candida albicans [53] = assay: Minimum inhibitory concentration required to inhibit 100% inoculum of Candida albicans 159.95; assay type: functional
Candida albicans [54] = assay: Minimum fungicidal concentration against Candida albicans 116.98; assay type: functional; how it was run: as §4
Candida albicans [55] = assay: Minimum fungicidal concentration against Candida albicans 117.00; assay type: functional; how it was run: as §4
Aspergillus fumigatus [56] = assay: Minimum fungicidal concentration against Aspergillus fumigatus 182.99; assay type: functional; how it was run: as §1
Aspergillus fumigatus [57] = assay: Minimum inhibitory concentration required to inhibit 100% inoculum of Aspergillus fumigatus 182.99; assay type: functional
Aspergillus fumigatus [58] = assay: Minimum inhibitory concentration required to inhibit 100% inoculum of Aspergillus fumigatus 119.00; assay type: functional
Aspergillus flavus [59] = assay: Minimum inhibitory concentration required to inhibit 100% inoculum of Aspergillus flavus 141.88; assay type: functional
Aspergillus flavus [60] = assay: Minimum inhibitory concentration required to inhibit 100% inoculum of Aspergillus flavus 107.96; assay type: functional
Nucleic Acid [61] = test system: Nucleic Acid; remark: listed apart in the source

Cc1ccc(C(=N)Nc2ccc(-c3ccc(-c4ccc(NC(=N)c5ccc(C)cn5)cc4C)o3)c(C)c2)nc1
MIC (Aspergillus fumigatus [1]): 3.12 µg/mL (≈ 6.06 µM)
MFC (Aspergillus fumigatus [2]): > 100 µg/mL
MIC (Aspergillus fumigatus [3]): 50 µg/mL (≈ 97.2 µM)
MFC (Rhizopus arrhizus [4]): 1.56 µg/mL (≈ 3.03 µM)
MIC (Aspergillus flavus [5]): 3.12 µg/mL (≈ 6.06 µM)
MIC (Candida albicans [6]): 3.12 µg/mL (≈ 6.06 µM)
MIC (Rhizopus arrhizus [7]): 1.56 µg/mL (≈ 3.03 µM)
MIC (Rhizopus arrhizus [8]): 0.78 µg/mL (≈ 1.52 µM)
MIC (Candida albicans [9]): 1.56 µg/mL (≈ 3.03 µM)
MIC (Candida albicans [10]): 1.56 µg/mL (≈ 3.03 µM)
MIC (Candida albicans [11]): 1.56 µg/mL (≈ 3.03 µM)
MFC (Candida albicans [12]): 6.25 µg/mL (≈ 12.1 µM)
MIC (Aspergillus flavus [13]): 3.12 µg/mL (≈ 6.06 µM)
MFC (Candida albicans [14]): 10 µg/mL (≈ 19.4 µM)
MIC (Aspergillus fumigatus [15]): 50 µg/mL (≈ 97.2 µM)
MIC (Fusarium solani [16]): 3.12 µg/mL (≈ 6.06 µM)
MIC (Candida albicans [17]): 1.56 µg/mL (≈ 3.03 µM)
MIC (Candida albicans [18]): ≤ 1 µg/mL
MIC (Candida albicans [19]): 3.15 µg/mL (≈ 6.12 µM)
MFC (Aspergillus fumigatus [20]): > 100 µg/mL
MIC (Candida albicans [21]): 1.56 µg/mL (≈ 3.03 µM)
MIC (Aspergillus fumigatus [22]): 50 µg/mL (≈ 97.2 µM)
MIC (Aspergillus fumigatus [23]): 10 µg/mL (≈ 19.4 µM)
MFC (Aspergillus flavus [24]): > 100 µg/mL
MIC (Aspergillus fumigatus [25]): 50 µg/mL (≈ 97.2 µM)
MFC (Candida albicans [26]): 25 µg/mL (≈ 48.6 µM)
MIC [27]: 2 µg/mL (≈ 3.89 µM)
MFC (Aspergillus fumigatus [28]): > 100 µg/mL
MFC (Aspergillus fumigatus [29]): > 100 µg/mL
MFC (Cryptococcus neoformans [30]): > 100 µg/mL
MFC (Candida albicans [31]): 3.12 µg/mL (≈ 6.06 µM)
MFC (Aspergillus flavus [32]): > 100 µg/mL
MFC (Candida albicans [33]): 3.12 µg/mL (≈ 6.06 µM)
MIC (Candida albicans [34]): 3.12 µg/mL (≈ 6.06 µM)
MIC (Aspergillus fumigatus [35]): 10 µg/mL (≈ 19.4 µM)
MIC (Cryptococcus neoformans [36]): 1.56 µg/mL (≈ 3.03 µM)
MIC (Candida albicans [37]): 0.78 µg/mL (≈ 1.52 µM)
MIC (Aspergillus flavus [38]): 3.12 µg/mL (≈ 6.06 µM)
MFC (Fusarium solani [39]): 50 µg/mL (≈ 97.2 µM)
MIC (Aspergillus fumigatus [40]): 3.12 µg/mL (≈ 6.06 µM)
MIC (Aspergillus flavus [41]): 6.25 µg/mL (≈ 12.1 µM)
MFC (Aspergillus flavus [42]): > 100 µg/mL
MIC (Candida albicans [43]): 1.56 µg/mL (≈ 3.03 µM)
ΔTm (Nucleic Acid [44]): 24.3
MIC (Aspergillus fumigatus [45]): 3.12 µg/mL (≈ 6.06 µM)
MIC (Candida albicans [46]): 0.79 µg/mL (≈ 1.54 µM)
MIC (Candida albicans [47]): 0.78 µg/mL (≈ 1.52 µM)
MIC (Cryptococcus neoformans [48]): 1.56 µg/mL (≈ 3.03 µM)
MIC (Candida albicans [49]): 1.56 µg/mL (≈ 3.03 µM)
MFC (Aspergillus fumigatus [50]): > 100 µg/mL
MFC (Candida albicans [51]): > 100 µg/mL
MIC (Fusarium solani [52]): 50 µg/mL (≈ 97.2 µM)
MIC (Candida albicans [53]): 1.58 µg/mL (≈ 3.07 µM)
MFC (Candida albicans [54]): > 100 µg/mL
MFC (Candida albicans [55]): 25 µg/mL (≈ 48.6 µM)
MFC (Aspergillus fumigatus [56]): > 100 µg/mL
MIC (Aspergillus fumigatus [57]): 50 µg/mL (≈ 97.2 µM)
MIC (Aspergillus fumigatus [58]): 50 µg/mL (≈ 97.2 µM)
MIC (Aspergillus flavus [59]): 50 µg/mL (≈ 97.2 µM)
MIC (Aspergillus flavus [60]): 50 µg/mL (≈ 97.2 µM)
ΔTm (Nucleic Acid [61]): 10.8
